Consider two compounds from ChEMBL document CHEMBL4052702 (Bioorg Med Chem Lett, 2017).

Test [1] deals with T1, Histone deacetylase 2 (Homo sapiens, UniProt Q92769). Description: Inhibition of HDAC2 (unknown origin) assessed as remaining enzyme activity at 0.125 uM by ELISA-based assay. The method, boiled down:
(§1)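 Isoform screen by ELISA-based HDAC activity assay against HDAC1, HDAC2, HDAC3 and HDAC6. Each analog was tested at one final concentration: 0.025, 0.125, 0.25 or 1.25 µM. Read-out is percent deacetylase activity remaining, given as the mean with standard error of at least two independent trials.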
For orientation: In an ELISA, binding on a coated surface is turned into a signal by an enzyme label.

The species entered for test [2] is Homo sapiens. The experiment in a line: Inhibition of HDAC in human HeLa-S3 cells lysates assessed as remaining enzyme activity at 5 x 10^-7 M pre-incubated for 15 mins before HDAC-Glo I/II substrate addition and measured after 30 mins post substrate addition. The class given is cell-free.
In test [3] the target is T2, Histone deacetylase 3 (Homo sapiens, UniProt O15379). Description: Inhibition of HDAC3 (unknown origin) assessed as remaining enzyme activity at 0.125 uM by ELISA-based assay. The method, boiled down:
as §1

The species entered for test [4] is Homo sapiens. Description: Inhibition of HDAC in human HeLa-S3 cells lysates assessed as remaining enzyme activity at 4 x 10^-6 M pre-incubated for 15 mins before HDAC-Glo I/II substrate addition and measured after 30 mins post substrate addition. Type of test: cell-free.
The species named for test [5] is Homo sapiens. The experiment in a line: Inhibition of HDAC in human HeLa-S3 cells lysates assessed as remaining enzyme activity at 1 x 10^-6 M pre-incubated for 15 mins before HDAC-Glo I/II substrate addition and measured after 30 mins post substrate addition. The class given is cell-free.
The species named for test [6] is Homo sapiens. The experiment in a line: Inhibition of HDAC in human HeLa-S3 cells lysates assessed as remaining enzyme activity at 8 x 10^-6 M pre-incubated for 15 mins before HDAC-Glo I/II substrate addition and measured after 30 mins post substrate addition. The class given is cell-free.
Test [7] in a line: Inhibition of HDAC in human HeLa-S3 cells lysates pre-incubated for 15 mins before HDAC-Glo I/II substrate addition and measured after 30 mins post substrate addition. The class given is cell-based.
Test [8] is filed under the species Homo sapiens. The experiment in a line: Inhibition of HDAC in human HeLa-S3 cells lysates assessed as remaining enzyme activity at 2 x 10^-6 M pre-incubated for 15 mins before HDAC-Glo I/II substrate addition and measured after 30 mins post substrate addition. Type of test: cell-free.
The target of test [9] is T3, Histone deacetylase 1 (Homo sapiens, UniProt Q13547). The experiment in a line: Inhibition of HDAC1 (unknown origin) assessed as remaining enzyme activity at 0.125 uM by ELISA-based assay. The method, boiled down:
as §1

Test [10] concerns the target T4, Protein deacetylase HDAC6 (Homo sapiens) (UniProt Q9UBN7).
T4 sequence (whole entry): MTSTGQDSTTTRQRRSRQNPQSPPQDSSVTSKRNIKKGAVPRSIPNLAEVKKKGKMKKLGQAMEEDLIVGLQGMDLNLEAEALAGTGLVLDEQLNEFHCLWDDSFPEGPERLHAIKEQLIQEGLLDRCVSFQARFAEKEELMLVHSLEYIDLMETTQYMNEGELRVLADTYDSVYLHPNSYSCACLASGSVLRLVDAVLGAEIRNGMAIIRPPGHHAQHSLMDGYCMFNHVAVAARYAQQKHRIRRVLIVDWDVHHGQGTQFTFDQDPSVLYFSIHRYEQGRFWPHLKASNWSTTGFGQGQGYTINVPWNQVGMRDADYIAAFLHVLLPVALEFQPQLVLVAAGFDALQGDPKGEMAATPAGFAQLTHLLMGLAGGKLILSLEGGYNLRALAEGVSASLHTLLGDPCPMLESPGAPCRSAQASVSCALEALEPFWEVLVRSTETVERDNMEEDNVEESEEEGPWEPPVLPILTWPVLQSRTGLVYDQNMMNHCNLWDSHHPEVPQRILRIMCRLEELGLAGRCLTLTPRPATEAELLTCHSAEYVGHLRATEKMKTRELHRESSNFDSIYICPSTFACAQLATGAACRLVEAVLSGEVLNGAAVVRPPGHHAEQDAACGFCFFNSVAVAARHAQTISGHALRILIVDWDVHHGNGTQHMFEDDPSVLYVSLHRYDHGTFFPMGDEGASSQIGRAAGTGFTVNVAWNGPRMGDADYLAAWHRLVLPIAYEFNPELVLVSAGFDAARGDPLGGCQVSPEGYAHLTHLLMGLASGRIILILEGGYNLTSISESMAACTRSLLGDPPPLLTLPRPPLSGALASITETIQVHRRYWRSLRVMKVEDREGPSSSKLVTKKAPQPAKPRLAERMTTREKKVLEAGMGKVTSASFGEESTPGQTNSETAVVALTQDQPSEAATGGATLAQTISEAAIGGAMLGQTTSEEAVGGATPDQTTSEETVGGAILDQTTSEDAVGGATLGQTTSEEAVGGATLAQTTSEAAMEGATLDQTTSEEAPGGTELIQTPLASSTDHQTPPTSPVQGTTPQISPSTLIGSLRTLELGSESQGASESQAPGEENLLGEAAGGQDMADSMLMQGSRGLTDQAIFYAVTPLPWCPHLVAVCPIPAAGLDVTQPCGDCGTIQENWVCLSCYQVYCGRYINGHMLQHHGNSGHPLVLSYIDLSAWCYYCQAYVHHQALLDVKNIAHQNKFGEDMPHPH
Description: Inhibition of HDAC6 (unknown origin) assessed as remaining enzyme activity at 0.125 uM by ELISA-based assay. The method, boiled down: as §1

The target in test [11] is T4, Protein deacetylase HDAC6 (Homo sapiens). The experiment in a line: Inhibition of HDAC6 (unknown origin) assessed as remaining enzyme activity at 0.025 uM by ELISA-based assay. The method, boiled down: as §1
The target in test [12] is T1, Histone deacetylase 2. Description: Inhibition of HDAC2 (unknown origin) assessed as remaining enzyme activity at 0.025 uM by ELISA-based assay. The procedure, abridged:
as §1

The species named for test [13] is Homo sapiens. The experiment in a line: Inhibition of HDAC in human HeLa-S3 cells lysates assessed as remaining enzyme activity at 6.25 x 10^-8 M pre-incubated for 15 mins before HDAC-Glo I/II substrate addition and measured after 30 mins post substrate addition. Type of test: cell-free.
The species entered for test [14] is Homo sapiens. The experiment in a line: Inhibition of HDAC in human HeLa-S3 cells lysates assessed as remaining enzyme activity at 2.5 x 10^-7 M pre-incubated for 15 mins before HDAC-Glo I/II substrate addition and measured after 30 mins post substrate addition. The class given is cell-free.
Test [15] concerns the target T3, Histone deacetylase 1. The experiment in a line: Inhibition of HDAC1 (unknown origin) assessed as remaining enzyme activity at 0.025 uM by ELISA-based assay. The procedure, abridged: as §1
The species entered for test [16] is Homo sapiens. Description: Inhibition of HDAC in human HeLa-S3 cells lysates assessed as remaining enzyme activity at 3.13 x 10^-8 M pre-incubated for 15 mins before HDAC-Glo I/II substrate addition and measured after 30 mins post substrate addition. The class given is cell-free.
Test [17] is filed under the species Homo sapiens. The experiment in a line: Inhibition of HDAC in human HeLa-S3 cells lysates assessed as remaining enzyme activity at 1.25 x 10^-7 M pre-incubated for 15 mins before HDAC-Glo I/II substrate addition and measured after 30 mins post substrate addition. The class given is cell-free.
Test [18] deals with T2, Histone deacetylase 3. Description: Inhibition of HDAC3 (unknown origin) assessed as remaining enzyme activity at 0.025 uM by ELISA-based assay. The procedure, abridged:
as §1

T1 sequence (Q92769 whole entry, canonical isoform): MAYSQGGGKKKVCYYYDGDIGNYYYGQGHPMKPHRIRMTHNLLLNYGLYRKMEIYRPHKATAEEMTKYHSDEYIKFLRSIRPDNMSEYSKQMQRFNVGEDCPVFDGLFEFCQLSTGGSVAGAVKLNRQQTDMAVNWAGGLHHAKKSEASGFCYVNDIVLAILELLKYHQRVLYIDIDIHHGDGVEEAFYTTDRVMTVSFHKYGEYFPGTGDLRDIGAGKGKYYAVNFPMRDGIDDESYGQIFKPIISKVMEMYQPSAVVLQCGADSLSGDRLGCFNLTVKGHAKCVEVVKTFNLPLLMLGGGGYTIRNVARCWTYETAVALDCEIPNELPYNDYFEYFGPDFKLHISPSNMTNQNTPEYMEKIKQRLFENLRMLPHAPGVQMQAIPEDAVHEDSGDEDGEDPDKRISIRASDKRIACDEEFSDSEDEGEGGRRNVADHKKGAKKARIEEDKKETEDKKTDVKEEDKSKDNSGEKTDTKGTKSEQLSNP
T3 sequence (Q13547 whole entry): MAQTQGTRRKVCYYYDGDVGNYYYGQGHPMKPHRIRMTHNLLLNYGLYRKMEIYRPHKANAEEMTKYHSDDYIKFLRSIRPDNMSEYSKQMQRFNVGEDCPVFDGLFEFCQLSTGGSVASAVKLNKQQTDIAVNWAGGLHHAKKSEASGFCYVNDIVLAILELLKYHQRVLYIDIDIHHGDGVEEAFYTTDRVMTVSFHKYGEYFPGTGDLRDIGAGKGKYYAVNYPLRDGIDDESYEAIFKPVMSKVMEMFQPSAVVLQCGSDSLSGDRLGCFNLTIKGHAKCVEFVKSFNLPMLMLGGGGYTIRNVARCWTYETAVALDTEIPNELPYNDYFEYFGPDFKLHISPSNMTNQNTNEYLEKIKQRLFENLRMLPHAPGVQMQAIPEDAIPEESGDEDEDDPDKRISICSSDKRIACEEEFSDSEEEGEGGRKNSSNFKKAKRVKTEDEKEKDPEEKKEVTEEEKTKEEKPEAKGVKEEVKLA
T2 sequence (O15379 whole entry): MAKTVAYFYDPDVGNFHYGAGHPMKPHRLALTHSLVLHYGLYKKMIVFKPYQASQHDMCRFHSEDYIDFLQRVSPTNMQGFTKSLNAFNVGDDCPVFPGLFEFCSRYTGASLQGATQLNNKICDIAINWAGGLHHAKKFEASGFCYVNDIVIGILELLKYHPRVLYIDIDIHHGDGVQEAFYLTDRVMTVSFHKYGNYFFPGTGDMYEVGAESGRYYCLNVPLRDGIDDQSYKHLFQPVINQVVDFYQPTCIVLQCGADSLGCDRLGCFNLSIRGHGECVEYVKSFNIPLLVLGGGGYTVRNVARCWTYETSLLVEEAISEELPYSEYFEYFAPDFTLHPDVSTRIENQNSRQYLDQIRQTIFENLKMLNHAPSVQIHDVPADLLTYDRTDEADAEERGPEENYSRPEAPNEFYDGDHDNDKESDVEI

For orientation: IC50 means the point on the concentration scale where inhibition reaches its midpoint. Higher therefore signals weaker potency. As for `O=C(CCCC(CCC(=O)Nc1ccccc1)c1ccccc1)NO` (centres undefined), the Activity in test [1] is 85%; in test [2], 94%; in test [3], 86%; in [4] it was 31%; in [5], 74%; in [6], 15%. Also, the Activity was 53% in test [8], 83% in test [9] and 63% in [10]. This compound yielded an IC50 in test [7] of 2200 nM.
Consider `CC(CCCC(=O)NO)CCC(=O)Nc1ccccc1` (centres undefined), for which the Activity in [2] came out at 14%; in test [11], 63%; in test [12] it was 81%; in test [13], 68%; in test [14], 15%; in [15], 67%. Besides, the Activity in test [16] worked out at 85%; in test [17], 44%; in test [18], 80%.
